{
  "source": "ChEMBL document CHEMBL1140317",
  "about": "“Novel alpha-amino-3-hydroxy-5-methyl-4-isoxazole propionate (AMPA) receptor antagonists of 2,3-benzodiazepine type: chemical synthesis, in vitro characterization, and in vivo prevention of acute neurodegeneration” (J Med Chem, 2005)",
  "key": {"[1]": {"biological_target": "Glutamate receptor ionotropic, AMPA (Rattus norvegicus, UniProt P19490+P19491+P19492+P19493)", "experiment": "In vitro inhibition of AMPA receptor mediated currents in primary cultured rat fetal hippocampal neurons", "type": "tissue-based, Hippocampus", "method_in_brief": "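Whole-cell patch clamp at −60 mV on hippocampal neurons from E19 Wistar rat fetuses, cultured 6–14 days (cytosine-arabinoside from day 6). Inward currents were evoked by bath-perfused kainate in pH 7.4 HEPES medium with CsCl pipet solution. Antagonist was bath-applied after 90 s preincubation in 0.3% DMSO final. Currents were normalized to the no-antagonist value, 5–6 cells per point, and the logistic fit gave IC50.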"}, "[2]": {"experiment": "Volume of distribution was measured", "type": "ADME, organism-based", "conditions": "in vivo; read-out: Volume of distribution", "method_in_brief": "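Rats were given 2.5 mg/kg iv. Plasma was sampled at nine time points from 5 min to 7 h, precipitated with acetonitrile (1:5) and quantified by LC/MS/MS against matrix calibration curves with an internal standard, C18 column, water/acetonitrile with 0.1% acetic acid gradient. Volume of distribution was calculated from the concentration–time data.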"}, "[3]": {"test_system": "Rattus norvegicus", "experiment": "Half life was measured after iv injection in rats", "conditions": "in vivo"}, "[4]": {"test_system": "Rattus norvegicus", "experiment": "Effect on total cerebral infarct volume measured 24 hour after permanent MCA occlusion in rat upon four i.p. doses of 3 mg/kg (n=12)", "type": "functional", "conditions": "route intraperitoneal", "method_in_brief": "(§1)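 Male Fischer-344 rats with permanent MCA occlusion received four ip injections in 10% cremophor EL at 1, 2, 3 and 4 h after occlusion. Total infarct volume (cortex and striatum) was measured 24 h after occlusion by TTC staining with Cavalieri volume calculation. Results are mean ± SD versus vehicle group, ANOVA followed by Dunnett test.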"}, "[5]": {"test_system": "Rattus norvegicus", "experiment": "Plasma clearance was measured after iv injection in rats"}, "[6]": {"test_system": "Mus musculus", "experiment": "Effect on brain lesion measured 24 hour after permanent MCA occlusion in mice upon four i.p. doses of 10 mg/kg (n=10)", "type": "functional", "conditions": "route intraperitoneal", "method_in_brief": "(§2)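 Male NMRI mice (23–30 g) under Avertin anesthesia (240 mg/kg ip), rectal temperature held at 37 ± 0.5 °C during surgery, underwent permanent MCA occlusion. Four ip injections in 10% cremophor EL were given 1 h before and 0, 1 and 2 h after occlusion. At 24 h, infarct volume was measured by TTC staining (Cavalieri principle). Results are mean ± SD versus vehicle, ANOVA with Dunnett test.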"}, "[7]": {"test_system": "Rattus norvegicus", "experiment": "Effect on total cerebral infarct volume measured 24 hour after permanent MCA occlusion in rat upon four i.p. doses of 10 mg/kg (n=15)", "type": "functional", "conditions": "route intraperitoneal", "method_in_brief": "as §1"}, "[8]": {"test_system": "Rattus norvegicus", "experiment": "Effect on total cerebral infarct volume measured 24 hour after permanent MCA occlusion in rat upon four i.p. doses of 30 mg/kg (n=10)", "type": "functional", "conditions": "route intraperitoneal", "method_in_brief": "as §1"}, "[9]": {"test_system": "Mus musculus", "experiment": "Effect on brain lesion measured 24 hr after permanent MCA occlusion in mice upon four i.p. doses of 30 mg/kg (n=8)", "type": "functional", "conditions": "route intraperitoneal", "method_in_brief": "as §2"}, "[10]": {"test_system": "Mus musculus", "experiment": "Effect on brain lesion measured 24 hour after permanent MCA occlusion in mice upon four i.p. doses of 10 mg/kg (n=9)", "type": "functional", "conditions": "route intraperitoneal", "method_in_brief": "as §2"}, "[11]": {"test_system": "Rattus norvegicus", "experiment": "Effect on total cerebral infarct volume measured 24 hour after permanent MCA occlusion in rat at a dose of 3 mg/kg (n=6)", "type": "functional", "method_in_brief": "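Male Fischer-344 rats underwent permanent MCA occlusion and received a single ip dose in physiological saline (0.9% NaCl) immediately after occlusion. Rectal temperature was held at 37 ± 0.5 °C during surgery. At 24 h, under Nembutal, brains were TTC-stained and infarct areas measured, with volume by Cavalieri principle. Mean ± SD; ANOVA with Dunnett's test versus vehicle.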"}, "[12]": {"test_system": "Mus musculus", "experiment": "Effect on brain lesion measured 24 hour after permanent MCA occlusion in mice upon three i.p. doses of 30 mg/kg (n=12)", "type": "functional", "conditions": "route intraperitoneal", "method_in_brief": "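Reference paradigm in male NMRI mice with permanent MCA occlusion, anesthetized with Avertin (240 mg/kg ip). Three ip injections of 30 mg/kg in physiological saline at 60, 70 and 85 min after occlusion (table footnote says 80 min). Infarct volume was measured at 24 h by TTC staining and Cavalieri calculation. Results are mean ± SD versus saline vehicle, ANOVA/Dunnett.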"}},
  "data": [
    {"smiles": "c1ccc(C2=Nn3ccnc3Cc3cc4c(cc32)OCO4)cc1", "values": [
      {"measurement": "IC50", "setting": "[1]", "value": 6.5, "unit": "µM"}
    ]},
    {"smiles": "Cc1nc2n(c1C)N=C(c1ccc(F)cc1)c1cc3c(cc1C2)OCO3", "values": [
      {"measurement": "IC50", "setting": "[1]", "value": 10, "unit": "µM"}
    ]},
    {"smiles": "Cc1nc2n(c1C)N=C(c1ccccc1)c1cc3c(cc1C2)OCO3", "values": [
      {"measurement": "IC50", "setting": "[1]", "value": 3.4, "unit": "µM"},
      {"measurement": "Vd", "setting": "[2]", "value": 2.7, "unit": "L/kg"},
      {"measurement": "half-life", "setting": "[3]", "value": 72, "unit": "min"},
      {"measurement": "Total infarct volume", "setting": "[4]", "value": 138, "unit": "mm³"},
      {"measurement": "clearance", "setting": "[5]", "value": 54, "unit": "mL/min/kg"},
      {"measurement": "Brain lesion", "setting": "[6]", "value": 17.1, "unit": "mm³"},
      {"measurement": "Total infarct volume", "setting": "[7]", "value": 142, "unit": "mm³"},
      {"measurement": "Total infarct volume", "setting": "[8]", "value": 132, "unit": "mm³"}
    ]},
    {"smiles": "Cc1c(CO)nc2n1N=C(c1ccccc1)c1cc3c(cc1C2)OCO3", "values": [
      {"measurement": "Brain lesion", "setting": "[9]", "value": 23, "unit": "mm³"},
      {"measurement": "IC50", "setting": "[1]", "value": 4.6, "unit": "µM"},
      {"measurement": "Brain lesion", "setting": "[10]", "value": 20.6, "unit": "mm³"}
    ]},
    {"smiles": "Clc1nc2n(c1Cl)N=C(c1ccccc1)c1cc3c(cc1C2)OCO3", "values": [
      {"measurement": "IC50", "setting": "[1]", "value": "> 10", "unit": "µM"}
    ]},
    {"smiles": "Cc1nc2n(c1C)N=C(c1ccc(Cl)cc1)c1cc3c(cc1C2)OCO3", "values": [
      {"measurement": "IC50", "setting": "[1]", "value": 10, "unit": "µM"}
    ]},
    {"smiles": "Brc1nc2n(c1Br)N=C(c1ccccc1)c1cc3c(cc1C2)OCO3", "values": [
      {"measurement": "IC50", "setting": "[1]", "value": "> 10", "unit": "µM"}
    ]},
    {"smiles": "C[C@]12N[C@H](Cc3ccccc31)c1ccccc12", "note": "[DIZOCILPINE]", "values": [
      {"measurement": "Total infarct volume", "setting": "[11]", "value": 118, "unit": "mm"}
    ]},
    {"smiles": "CC1=NN=C(c2ccc(N)cc2)c2cc3c(cc2C1)OCO3", "note": "[GYKI-52466]", "values": [
      {"measurement": "IC50", "setting": "[1]", "value": 9, "unit": "µM"}
    ]},
    {"smiles": "NS(=O)(=O)c1cccc2c1c([N+](=O)[O-])cc1nc(O)c(O)nc12", "note": "[NBQX]", "values": [
      {"measurement": "Brain lesion", "setting": "[12]", "value": 18.4, "unit": "mm³"}
    ]}
  ]
}
